Assays:
[1] = Cytotoxicity against human BJ cells; type: toxicity, cell-based
[2] = Cytotoxicity against human MRC5 cells; type: toxicity, cell-based
[3] = Displacement of [3H]-choline from choline transporter in human PC-3 cells preincubated with [3H]-choline for 15 mins followed by compound addition and measured after 60 mins; type: cell-based
[4] = Stability in human liver microsomes assessed as parent compound remaining at 2 uM after 60 mins in presence of NADPH generating system by RF-MS analysis; type: ADME, Microsome; conditions: read-out: Stability
Summary of the method: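 Compound at 2 μM with human liver microsomes (0.5 mg·mL⁻¹) and an NADPH-generating system (NADP⁺, isocitrate dehydrogenase, isocitric acid, MgSO4) in 0.1 M phosphate buffer at 37 °C. Samples taken at 0, 15, 30 and 60 min, quenched with ACN–methanol (2:1), freeze-dried, and analysed by RapidFire-MS against an internal standard.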

[5] = Stability in human plasma assessed as parent compound remaining at 2 uM after 2 hrs by RF-MS analysis; type: ADME, cell-free; conditions: read-out: Stability
Summary of the method: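 Compound at 2 μM final (DMSO ≤0.1%) incubated in human plasma at 37 °C, sampled at 0, 15, 30, 60 and 120 min. Quenched with ACN–methanol (2:1) and measured by RapidFire-MS/MS (ESI+, MRM). The value is the percent of parent remaining.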

[6] = Displacement of [3H]-choline from choline transporter in human U-87 MG cells preincubated with [3H]-choline for 15 mins followed by compound addition and measured after 60 mins; type: cell-based
Summary of the method: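 PC-3 cells were grown in F12 Ham with 10% FBS, 0.25% bicarbonate and pen/strep; U-87 MG cells in DMEM with 10% FBS, 0.1 mM NEAA and 1.0 mM pyruvate; both at 37 °C, 5% CO2, used at 70–90% confluence. [3H]choline was added in Tris uptake buffer (pH 7.4), then compound in triplicate over 10 concentrations; readout was radioactivity per g of protein (BCA), with IC50 from a sigmoidal fit.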

PC-3 [7] = experiment: Biodistribution in human PC-3 cells xenografted mouse measured after 3 hrs by PET method; type: ADME, organism-based; conditions: in vivo
Summary of the method: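 Mice carried subcutaneous PC-3 xenografts (5 × 10⁶ cells, right flank), with tumors at 100–300 mm³. [18F]fluorocholine 5–7 MBq was given retro-orbitally.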

PC-3 [8] = experiment: Biodistribution in human PC-3 cells xenografted mouse measured after 3 hrs by SPECT method; type: ADME, organism-based; conditions: in vivo
Summary of the method: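 Mice carried subcutaneous PC-3 xenografts. Static whole-body SPECT scans of 30 min under 2% isoflurane were run at 1, 3 and 24 h p.i., then a 20 min double CT.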

Structure (SMILES)	IC50 [1] [µM]	IC50 [2] [µM]	IC50 [3] [µM]	remaining at 1 h, 2 µM [4] [%]	remaining at 2 h, 2 µM [5] [%]	IC50 [6] [µM]	Drug uptake (PC-3 [7])	Drug uptake (PC-3 [8])
OCC[N+]1(CCCCC#CI)CCCC1	> 50	> 50	18	–	–	–	–	–
C[N+](C)(CCO)CCOc1ccccc1I	> 50	> 50	25	–	–	–	–	–
CCCCCCOc1ccc(CCC[N+](C)(C)CCO)cc1I	–	–	0.41	93	60	2.1	–	–
OCC[N+]1(CCOc2cccc(I)c2)CCCC1	> 50	> 50	15	–	–	–	–	–
C[N+](C)(C[18F])CCO.[Cl-]	–	–	–	–	–	–	Not Active	–
CS(=O)(=O)[O-].OCC[N+]1(Cc2cccc([123I])c2)CCCC1	–	–	–	–	–	–	–	Not Active
C[N+](C)(CCO)CCCCCCOc1ccc(I)c([N+](=O)[O-])c1	> 50	> 50	0.14	92	89	–	–	–
C[N+](C)(C)CCO [CHOLINE]	–	–	4.7	–	–	–	–	–
OCC[N+]1(CCc2ccc(I)s2)CCCC1	> 50	> 50	10	86	86	–	–	–
COc1c(I)cc(CC[N+](C)(C)CCO)cc1I	> 50	> 50	53	–	–	–	–	–
C[N+](C)(CCO)CCCCCCOc1cccnc1I	> 50	> 50	1.4	86	86	–	–	–
OCC[N+]1(Cc2ccc(I)cc2)CCCC1 [listing 1 of 2 here]	–	–	16	–	–	23	–	–
C[N+](C)(CCO)CCOc1cccc(I)c1	> 50	> 50	22	–	–	–	–	–
C[N+]1(C)CCOC(O)(c2ccc(-c3ccc(C4(O)C[N+](C)(C)CCO4)cc3)cc2)C1 (stereo not drawn)	–	–	36	–	–	–	–	–
CCCCCCCCCCOc1ccc(CCC[N+](C)(C)CCO)cc1I	–	–	2.1	82	85	1.7	–	–
OC1C[N+]2(CCc3ccc(I)cc3)CCC1CC2 (stereo not drawn)	> 50	> 50	75	–	–	–	–	–
OCC[N+]1(Cc2cccc(I)c2)CCCC1	> 50	> 50	28	90	66	8.8	–	–
CC[N+](CC)(CCO)Cc1ccc(I)cc1	> 50	> 50	77	–	–	77	–	–
C[N+](C)(CCO)CCCCOc1ccccc1I	> 50	> 50	11	54	91	–	–	–
C[N+](C)(CCO)CCCC#CI	> 50	> 50	3	95	89	–	–	–
OCCN1CC[N+](CCO)(Cc2ccccc2I)CC1	> 50	> 50	908	–	–	–	–	–
Cc1ccc(OCCCC[N+](C)(C)CCO)c(I)n1	> 50	> 50	18	–	–	–	–	–
C[N+](C)(CCO)Cc1ccc(I)cc1	> 50	> 50	130	–	–	129	–	–
OCC[N+]1(CCCCCCOc2cccc(I)c2)CCCC1	> 50	> 50	0.91	79	91	–	–	–
COc1ccc(CCC[N+](C)(C)CCO)cc1I	> 50	> 50	34	–	–	–	–	–
OCC[N+]1(CCc2ccc(I)cc2)CCCC1	> 50	> 50	19	96	98	29	–	–

Structure (SMILES)	IC50 [1] [µM]	IC50 [2] [µM]	IC50 [3] [µM]	remaining at 1 h, 2 µM [4] [%]	remaining at 2 h, 2 µM [5] [%]	IC50 [6] [µM]	Drug uptake (PC-3 [7])	Drug uptake (PC-3 [8])
C[N+](C)(CCO)Cc1ccccc1I	> 50	> 50	216	–	–	–	–	–
OCC[N+]1(CCCCOc2ccccc2I)CCCC1	> 50	> 50	5.1	70	91	–	–	–
C[N+](C)(CF)CCO	–	–	20	–	–	–	–	–
C[N+](C)(CCO)CCc1ccc(I)cc1	> 50	> 50	8.6	–	–	–	–	–
OC1C[N+]2(Cc3ccccc3I)CCC1CC2 (stereo not drawn)	> 50	> 50	160	–	–	–	–	–
OCC[N+]1(Cc2ccc(I)cc2)CCOCC1	> 50	> 50	273	–	–	–	–	–
CC[N+](CC)(CCO)Cc1ccccc1I	> 50	> 50	8.1	100	85	4.3	–	–
OCC[N+]1(Cc2ccc(I)cc2)CCCC1 [listing 2 of 2 here]	> 50	> 50	11	74	81	3.3	–	–
C[N+](C)(CCO)CCOc1ccc(I)cc1	> 50	> 50	23	–	–	–	–	–
C[N+](C)(CCO)CCCCCCOc1cccc([123I])c1.[Br-]	–	–	–	–	–	–	–	Not Active
C[N+](C)(CCO)Cc1cccc(I)c1	> 50	> 50	133	–	–	25	–	–
OCC[N+]1(Cc2ccccc2I)CCCCC1	> 50	> 50	217	–	–	–	–	–
C[N+](C)(CCCO)CCc1ccc(I)s1	> 50	> 50	1.1	–	–	–	–	–
C[N+]1(Cc2ccccc2I)CCCC(O)C1 (stereo not drawn)	> 50	> 50	197	–	–	–	–	–
C[N+](C)(CCO)CCc1ccc(I)s1	> 50	> 50	0.45	86	89	–	–	–
COc1ccc(CC[N+](C)(C)CCO)cc1I	> 50	> 50	24	–	–	–	–	–
OCC[N+]1(CCOc2ccc(I)cc2)CCCC1	> 50	> 50	18	–	–	–	–	–
C[N+](C)(CCO)CCc1cccc(I)c1	> 50	> 50	1.2	100	80	0.78	–	–
COc1ccc(CC[N+]23CCC(CC2)C(O)C3)cc1I (stereo not drawn)	> 50	> 50	115	–	–	–	–	–
OCC[N+]1(Cc2ccccc2I)CCOCC1	> 50	> 50	43	–	–	–	–	–
C[N+](C)(CCO)CCCCC#CI	> 50	> 50	36	–	–	–	–	–
OCC[N+]1(CCOc2ccccc2I)CCCC1	> 50	> 50	4.7	78	81	–	–	–
C[N+](C)(CCO)CCCCOc1ccc(-c2ccccc2)cc1I	–	–	1.3	89	90	–	–	–
C[N+]1(CCc2ccc(I)cc2)CCCC(O)C1 (stereo not drawn)	> 50	> 50	106	–	–	–	–	–
C[N+](C)(CCO)CCCCCCOc1cccc(I)c1	> 50	> 50	0.044	85	83	–	–	–
C[N+](C)(CCCCO)CCc1ccc(I)s1	> 50	> 50	30	–	–	–	–	–
